Activity calls are given as the source filed them. No cut-off for these calls is given here.
Experiments:
Norovirus [1] = test: Antiviral activity against human norovirus infected in human HG23 cells assessed as inhibition of viral replication at 10 uM after 3 days by qRT-PCR analysis relative to control; type: functional; design: scale not given: the % may be the effect or the level left
[2] = Cytotoxicity against human HG23 cells assessed as cell viability at 10 uM after 3 days by tetrazolium dye based assay relative to control; conditions: read-out: Activity
How it was run: (§1)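 HG23 cells were treated with DMSO or compound for 3 days, at 10 μM for single-point testing or across a dose range for CC50. Viability was read with a tetrazolium salt (EZ-CYTOX) reagent. Values are means of the most representative triplicate experiment with standard deviations.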

[3] = Cytotoxicity against human HG23 cells assessed as reduction in cell viability after 3 days by tetrazolium dye based assay; how it was run: as §1
Norovirus [4] = test: Antiviral activity against human norovirus infected in human HG23 cells assessed as inhibition of viral replication after 3 days by qRT-PCR analysis; type: functional, organism-based; conditions: HG23, 72 h
[5] = Therapeutic index, ratio of CC50 for cytotoxicity against human HG23 cells harboring human norovirus replicons to EC50 for antiviral activity against norovirus infected in human HG23 cells; type: toxicity, cell-based; conditions: read-out: Ratio CC50/EC50
Norovirus [6] = test: Antiviral activity against human norovirus infected in HG23 cells assessed as inhibition of neomycin phosphotransferase protein expression after 5 days by Western blot analysis; type: functional, organism-based; conditions: HG23, 120 h
Norovirus GII.4 = test: Inhibition of norovirus GII.4 RNA-dependent RNA polymerase using poly(C)RNA as substrate incubated for 10 mins and measured after 15 mins by picogreen staining based assay
How it was run: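 Recombinant human norovirus GII.4 Sydney 2012 RdRp (400 ng) was preincubated with compound (10 μM) or DMSO (0.5% v/v) for 10 min at 25 °C. It was then added to 5 μM rGTP, 6 μg/mL poly(C), 2.5 mM MnCl₂, 5 mM DTT, 0.01% BSA and 0.005% Tween 20 in 20 mM Tris-HCl pH 7.5. After 15 min at 25 °C, reactions were stopped with 10 mM EDTA and dsRNA quantified by PicoGreen fluorescence (ex 480/em 520). Two independent experiments were run in triplicate.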

[7] = Metabolic stability in human liver microsomes assessed as compound remaining at 1 uM preincubated for 5 mins followed by NADPH addition and measured after 30 mins by LC-MS/MS analysis relative to control; type: ADME, Microsome; conditions: read-out: Stability
How it was run: (§2)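 Human or mouse liver microsomes (0.5 mg/ml) in 0.1 M phosphate buffer pH 7.4 were preincubated with compound at 1 μM for 5 min at 37 °C. An NADPH regeneration system was then added or omitted, and incubation continued 30 min at 37 °C. Reactions were stopped with acetonitrile containing internal standard. Parent compound remaining was measured by LC-MS/MS (C18 column, 0.1% formic acid water/acetonitrile).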

[8] = Metabolic stability in human liver microsomes assessed as compound remaining at 1 uM after 30 mins in absence of NADPH by LC-MS/MS analysis relative to control; type: ADME, Microsome; conditions: read-out: Stability; how it was run: as §2
[9] = Metabolic stability in mouse liver microsomes assessed as compound remaining at 1 uM preincubated for 5 mins followed by NADPH addition and measured after 30 mins in presence of NADPH relative to control; type: ADME, Microsome; conditions: read-out: Stability; how it was run: as §2
[10] = Metabolic stability in mouse liver microsomes assessed as compound remaining at 1 uM after 30 mins in absence of NADPH by LC-MS/MS analysis relative to control; type: ADME, Microsome; conditions: read-out: Stability; how it was run: as §2
Murine norovirus 1 = test: Antiviral activity against MNV-1 infected in mouse RAW264.7 cells at 0.05 to 10 uM after 48 hrs by crystal violet staining based assay; type: functional, cell-based
Feline calicivirus = test: Antiviral activity against feline calicivirus- infected in cat CRFK cells at >5 uM after 48 hrs by crystal violet staining based assay; type: functional, organism-based
[11] = molecular target: T1, Nuclear factor erythroid 2-related factor 2 (Homo sapiens) (UniProt Q16236); test: Activation of NRF2 pathway in human HG23 cells transfected with human norovirus at 10 uM after 72 hrs by dual-luciferase reporter gene assay; type: cell-based
T1 sequence (whole entry): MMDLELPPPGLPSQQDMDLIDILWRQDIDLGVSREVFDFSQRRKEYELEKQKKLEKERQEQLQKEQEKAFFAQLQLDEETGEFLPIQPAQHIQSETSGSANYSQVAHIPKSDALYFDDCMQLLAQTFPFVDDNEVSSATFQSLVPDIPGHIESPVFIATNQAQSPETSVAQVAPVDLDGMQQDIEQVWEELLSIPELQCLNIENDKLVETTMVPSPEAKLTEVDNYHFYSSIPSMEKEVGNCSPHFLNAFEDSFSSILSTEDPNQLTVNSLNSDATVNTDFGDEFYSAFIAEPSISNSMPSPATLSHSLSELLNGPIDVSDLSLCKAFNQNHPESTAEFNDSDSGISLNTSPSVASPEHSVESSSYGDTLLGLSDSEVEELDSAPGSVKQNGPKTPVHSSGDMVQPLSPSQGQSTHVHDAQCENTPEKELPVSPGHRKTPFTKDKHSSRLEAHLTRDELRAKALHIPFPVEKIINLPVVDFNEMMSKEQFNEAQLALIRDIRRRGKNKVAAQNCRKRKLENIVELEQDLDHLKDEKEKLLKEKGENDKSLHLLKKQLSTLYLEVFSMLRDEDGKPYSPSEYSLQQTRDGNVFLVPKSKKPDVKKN
How it was run: (§3)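 HG23 cells carrying the NV replicon were transfected with a Cignal finder reporter array and then given DMSO or 10 μM test compound for 72 h. Luciferase activity for each pathway was read with a dual-luciferase reagent.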

[12] = molecular target: T2, Heat shock factor protein 1 (Homo sapiens) (UniProt Q00613); test: Activation of HSF-1 in human HG23 cells transfected with human norovirus at 10 uM after 72 hrs by dual-luciferase reporter gene assay; type: cell-based; how it was run: as §3
T2 sequence (whole entry): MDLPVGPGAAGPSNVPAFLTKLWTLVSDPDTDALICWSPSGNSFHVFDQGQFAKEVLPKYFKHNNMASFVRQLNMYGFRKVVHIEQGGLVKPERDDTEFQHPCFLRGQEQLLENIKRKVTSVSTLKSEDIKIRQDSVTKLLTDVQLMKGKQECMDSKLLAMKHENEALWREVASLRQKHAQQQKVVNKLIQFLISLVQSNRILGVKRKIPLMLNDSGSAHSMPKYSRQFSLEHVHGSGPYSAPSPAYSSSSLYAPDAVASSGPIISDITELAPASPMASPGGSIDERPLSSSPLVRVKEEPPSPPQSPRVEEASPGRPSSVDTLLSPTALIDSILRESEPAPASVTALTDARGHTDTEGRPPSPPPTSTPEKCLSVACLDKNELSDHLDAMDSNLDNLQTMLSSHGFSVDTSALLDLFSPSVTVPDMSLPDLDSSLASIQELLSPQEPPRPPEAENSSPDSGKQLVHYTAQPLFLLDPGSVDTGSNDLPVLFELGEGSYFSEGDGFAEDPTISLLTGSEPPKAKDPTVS

[13] = molecular target: T2, Heat shock factor protein 1 (Homo sapiens); test: Activation of HSF-1 in human HG23 cells transfected with human norovirus after 72 hrs by dual-luciferase reporter gene assay; type: cell-based; how it was run: as §3

C=Cc1c(OC)cc(/C=C/c2ccc(C(=O)N3CCN(Cc4ccc(C(F)(F)F)cc4)CC3)cc2)cc1OC
Activity (Norovirus [1]): 4.2% | viability at 72 h, 10 µM [2]: 105% | CC50 at 72 h [3]: > 100000 nM | EC50 (Norovirus [4]): 2430 nM | selectivity ratio [5]: > 41.2 | EC50 (Norovirus [6]): 800 nM | inhibition (Norovirus GII.4): inactive | remaining at 0.5 h, 1 µM [7]: 89.1% | remaining at 0.5 h, 1 µM [8]: 94.3% | remaining at 0.5 h, 1 µM [9]: 70.5% | remaining at 0.5 h, 1 µM [10]: 99.2% | Activity (Murine norovirus 1): inactive | Activity (Feline calicivirus): Active | Activity [11]: Active | Activity [12]: Active | Activity [13]: Dose-dependent effect

Reference: ChEMBL document CHEMBL4311988, “Identification of novel non-nucleoside vinyl-stilbene analogs as potent norovirus replication inhibitors with a potential host-targeting mechanism” (Eur J Med Chem, 2019)
